According to ChEMBL document CHEMBL4028886 (J Med Chem, 2017):
Activity calls are given as the source filed them. No cut-off for these calls is given here.

Tests used:
Format in all cases: cell-based
[1] = target: T1, Sodium-dependent dopamine transporter (Homo sapiens, UniProt Q01959); assay: Inhibition of re-uptake of [3H]-dopamine at human DAT expressed in HEK293 cells preincubated for 5 mins followed by [3H]-dopamine addition measured after 1 min by liquid scintillation counting
How it was run: (§1)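 HEK293 cells stably expressing human DAT or NET, seeded on PDL-coated plates 24 h before. Preincubated 5 min in Krebs–HEPES buffer pH 7.3 with compound at 0.001 μM to 1 mM (DMSO stock diluted in buffer). Substrate then added: 0.2 μM [3H]dopamine for DAT, 1 min; 0.05 μM [3H]MPP+ for NET, 3 min. Room temperature. Uptake stopped with ice-cold buffer. Cells lysed in 1% SDS and counted by scintillation. Unspecific uptake defined with 10 μM mazindol. IC50 by nonlinear regression.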

[2] = target: Sodium-dependent noradrenaline transporter (Homo sapiens, UniProt P23975); assay: Inhibition of re-uptake of [3H]MPP+ at human NET expressed in HEK293 cells preincubated for 5 mins followed by […] addition measured after 3 min by liquid scintillation counting; how it was run: as §1
Chain of Sodium-dependent noradrenaline transporter (P23975 whole entry): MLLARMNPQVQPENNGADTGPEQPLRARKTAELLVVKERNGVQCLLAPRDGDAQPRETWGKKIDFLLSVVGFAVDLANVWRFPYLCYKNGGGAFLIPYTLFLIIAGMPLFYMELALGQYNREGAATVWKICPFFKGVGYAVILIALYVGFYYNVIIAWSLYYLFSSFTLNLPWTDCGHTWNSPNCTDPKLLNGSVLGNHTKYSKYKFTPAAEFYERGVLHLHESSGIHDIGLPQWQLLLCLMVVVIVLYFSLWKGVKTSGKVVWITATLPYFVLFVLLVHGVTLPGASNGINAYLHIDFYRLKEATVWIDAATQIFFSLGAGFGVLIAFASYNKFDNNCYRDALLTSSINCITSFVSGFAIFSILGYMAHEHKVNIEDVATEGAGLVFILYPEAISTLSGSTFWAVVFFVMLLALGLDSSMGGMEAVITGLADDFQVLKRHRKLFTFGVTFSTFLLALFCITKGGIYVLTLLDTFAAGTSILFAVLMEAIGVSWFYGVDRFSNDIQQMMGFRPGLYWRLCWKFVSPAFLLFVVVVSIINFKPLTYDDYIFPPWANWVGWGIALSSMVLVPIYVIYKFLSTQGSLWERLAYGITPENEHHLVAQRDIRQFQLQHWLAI

[3] = target: Sodium-dependent serotonin transporter (Homo sapiens, UniProt P31645); assay: Inhibition of re-uptake of [3H]-5-HT at human SERT expressed in HEK293 cells preincubated for 5 mins followed by [3H]-dopamine addition measured after 1 min by liquid scintillation counting
Chain of Sodium-dependent serotonin transporter (P31645 whole entry): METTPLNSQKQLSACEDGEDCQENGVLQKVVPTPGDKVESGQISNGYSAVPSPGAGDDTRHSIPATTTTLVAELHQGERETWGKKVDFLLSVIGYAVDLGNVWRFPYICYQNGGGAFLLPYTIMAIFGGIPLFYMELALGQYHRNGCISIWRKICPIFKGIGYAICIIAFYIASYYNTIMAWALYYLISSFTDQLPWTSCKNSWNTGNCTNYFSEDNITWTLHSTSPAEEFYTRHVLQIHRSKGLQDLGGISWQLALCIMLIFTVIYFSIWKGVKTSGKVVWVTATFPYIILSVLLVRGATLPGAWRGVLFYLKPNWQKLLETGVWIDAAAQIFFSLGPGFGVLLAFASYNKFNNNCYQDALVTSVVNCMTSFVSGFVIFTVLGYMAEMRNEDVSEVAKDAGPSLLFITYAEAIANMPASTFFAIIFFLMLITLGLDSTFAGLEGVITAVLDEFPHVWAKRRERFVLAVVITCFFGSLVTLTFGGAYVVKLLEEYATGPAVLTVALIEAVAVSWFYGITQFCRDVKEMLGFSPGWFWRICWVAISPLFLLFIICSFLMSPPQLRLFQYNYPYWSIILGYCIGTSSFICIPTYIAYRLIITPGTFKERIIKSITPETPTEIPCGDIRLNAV

[4] = target: T1, Sodium-dependent dopamine transporter; assay: Displacement of [3H]WIN 35,428 from human DAT expressed in HEK293 cells at 2 and 4 uM after 30 mins in presence of increasing concentration of cocaine by liquid scintillation counting
How it was run: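 Intact HEK-DAT cells on PDL-coated plates, in binding buffer (HEPES, NaCl, KCl, CaCl2, MgCl2, 10 μM ZnCl2, glucose, pH 7,3). Incubated with ~10 nM [3H]WIN 35,428, fixed concentrations of test compound and cocaine 0.001–1 μM, 30 min at 25 °C. Nonspecific binding defined with 30 μM mazindol. Cells lysed in 1% SDS and counted by scintillation. Reciprocal of bound (fmol) plotted against cocaine concentration as Dixon plot. Three experiments in triplicate, mean ± SD.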

T1 sequence (Q01959 whole entry): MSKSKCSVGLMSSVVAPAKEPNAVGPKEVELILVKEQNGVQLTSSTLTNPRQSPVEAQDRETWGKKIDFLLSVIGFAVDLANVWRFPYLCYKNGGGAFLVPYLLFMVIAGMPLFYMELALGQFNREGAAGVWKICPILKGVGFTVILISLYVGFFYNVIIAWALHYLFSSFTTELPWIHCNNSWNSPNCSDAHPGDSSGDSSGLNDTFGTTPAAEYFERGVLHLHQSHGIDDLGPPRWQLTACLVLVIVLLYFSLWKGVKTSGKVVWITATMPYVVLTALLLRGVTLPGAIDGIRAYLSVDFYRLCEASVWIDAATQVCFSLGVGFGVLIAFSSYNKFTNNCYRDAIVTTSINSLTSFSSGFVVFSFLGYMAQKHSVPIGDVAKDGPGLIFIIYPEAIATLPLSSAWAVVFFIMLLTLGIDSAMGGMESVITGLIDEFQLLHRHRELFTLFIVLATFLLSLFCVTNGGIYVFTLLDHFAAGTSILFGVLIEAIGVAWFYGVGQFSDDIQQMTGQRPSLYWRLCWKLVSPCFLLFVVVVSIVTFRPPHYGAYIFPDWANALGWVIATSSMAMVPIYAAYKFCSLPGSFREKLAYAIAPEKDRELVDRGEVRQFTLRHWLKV

Compound: Cc1cnc(C[S+]([O-])C(c2ccccc2)c2ccccc2)nc1 (stereo unspecified)
- IC50 ([1]; read-out: IC50): 156 µM
- IC50 ([2]; hek293): Not Active
- IC50 ([3]; hek293): Not Active

Compound: Cc1cc(C[S+]([O-])C(c2ccccc2)c2ccccc2)nc(C)n1 (stereo unspecified)
- IC50 ([1]; read-out: IC50): 82.6 µM
- IC50 ([2]; read-out: IC50): 768 µM
- IC50 ([3]; hek293): Not Active

Compound: Cc1cc(O)nc(C[S+]([O-])C(c2ccccc2)c2ccccc2)n1 (stereo unspecified)
- IC50 ([1]; read-out: IC50): 109 µM
- IC50 ([2]; hek293): Not Active
- IC50 ([3]; hek293): Not Active

Compound: [O-][S+](Cc1ccsc1Br)C(c1ccccc1)c1ccccc1 (stereo unspecified)
- IC50 ([1]; read-out: IC50): 29.3 µM
- IC50 ([2]; read-out: IC50): 144 µM
- IC50 ([3]; read-out: IC50): 59.6 µM

Compound: Cc1nnc(C[S+]([O-])C(c2ccccc2)c2ccccc2)s1 (stereo unspecified)
- IC50 ([1]; hek293): Not Active
- IC50 ([2]; hek293): Not Active
- IC50 ([3]; hek293): Not Active

Compound: COc1cc(C)nc(C[S+]([O-])C(c2ccccc2)c2ccccc2)n1 (stereo unspecified)
- IC50 ([1]; read-out: IC50): 90.5 µM
- IC50 ([2]; read-out: IC50): 228 µM
- IC50 ([3]; hek293): Not Active

Compound: Cc1scc(C[S+]([O-])C(c2ccccc2)c2ccccc2)c1C (stereo unspecified)
- IC50 ([1]; read-out: IC50): 284 µM
- IC50 ([2]; hek293): Not Active
- IC50 ([3]; hek293): Not Active

Compound: Cc1nc(O)cc(C[S+]([O-])C(c2ccccc2)c2ccccc2)n1 (stereo unspecified)
- IC50 ([1]; read-out: IC50): 3.1 µM
- IC50 ([2]; hek293): Not Active
- IC50 ([3]; hek293): Not Active
- inhibition [4]: Active

Compound: Cc1ccc(C(c2ccccc2)[S+]([O-])Cc2cccs2)cc1 (stereo unspecified)
- IC50 ([1]; read-out: IC50): 2 µM
- IC50 ([2]; read-out: IC50): 152 µM
- IC50 ([3]; read-out: IC50): 118 µM

Compound: [O-][S+](Cc1nc(O)cc(C(F)(F)F)n1)C(c1ccccc1)c1ccccc1 (stereo unspecified)
- IC50 ([1]; read-out: IC50): 40.4 µM
- IC50 ([2]; hek293): Not Active
- IC50 ([3]; hek293): Not Active

Compound: NC(=O)C[S+]([O-])C(c1ccccc1)c1ccccc1 (stereo unspecified) [MODAFINIL]
- IC50 ([2]; read-out: IC50): 284 µM

Compound: CC(C)c1nnsc1C[S+]([O-])C(c1ccccc1)c1ccccc1 (stereo unspecified)
- IC50 ([1]; read-out: IC50): 69.1 µM
- IC50 ([2]; read-out: IC50): 30 µM
- IC50 ([3]; hek293): Not Active

Compound: [O-][S+](Cc1cc(Br)cs1)C(c1ccccc1)c1ccccc1 (stereo unspecified)
- IC50 ([1]; read-out: IC50): 13.7 µM
- IC50 ([2]; hek293): Not Active
- IC50 ([3]; read-out: IC50): 70.9 µM

Compound: [O-][S+](Cc1cccs1)C(c1ccccc1)c1ccc(Br)cc1 (stereo in doubt; 11g)
- IC50 ([1]; read-out: IC50): 3.7 µM

Compound: [O-][S+](Cc1sccc1Cl)C(c1ccccc1)c1ccccc1 (stereo unspecified)
- IC50 ([1]; read-out: IC50): 4.9 µM
- IC50 ([2]; read-out: IC50): 188 µM
- IC50 ([3]; hek293): Not Active

Compound: [O-][S+](Cc1cccs1)C(c1ccc(F)cc1)c1ccc(F)cc1 (stereo unspecified)
- IC50 ([1]; read-out: IC50): 4 µM
- IC50 ([2]; read-out: IC50): 113 µM
- IC50 ([3]; read-out: IC50): 120 µM

Compound: [O-][S+](Cc1cccs1)C(c1ccc(Cl)cc1)c1ccc(Cl)cc1 (stereo unspecified)
- IC50 ([1]; read-out: IC50): 7.2 µM
- IC50 ([2]; hek293): Not Active
- IC50 ([3]; hek293): Not Active

Compound: [O-][S+](Cc1nc(C(F)(F)F)no1)C(c1ccccc1)c1ccccc1 (stereo unspecified)
- IC50 ([1]; read-out: IC50): 43.7 µM
- IC50 ([2]; read-out: IC50): 71 µM
- IC50 ([3]; read-out: IC50): 209 µM

Compound: [O-][S@+](Cc1cccs1)[C@H](c1ccccc1)c1ccc(Br)cc1
- IC50 ([1]; read-out: IC50): 1.5 µM
- IC50 ([2]; hek293): Not Active
- IC50 ([3]; hek293): Not Active

Compound: [O-][S+](Cc1ccncc1)C(c1ccccc1)c1ccccc1 (stereo unspecified)
- IC50 ([1]; read-out: IC50): 63.5 µM
- IC50 ([2]; hek293): Not Active
- IC50 ([3]; hek293): Not Active

Compound: COC1NN=C(C[S+]([O-])C(c2ccccc2)c2ccccc2)S1 (stereo unspecified)
- IC50 ([1]; read-out: IC50): 108 µM
- IC50 ([2]; read-out: IC50): 146 µM
- IC50 ([3]; hek293): Not Active

Compound: [O-][S+](Cc1cccs1)C(c1ccccc1)c1ccc(Br)cc1 (stereo in doubt; 11c)
- IC50 ([1]; read-out: IC50): 4.2 µM
- IC50 ([2]; hek293): Not Active
- IC50 ([3]; hek293): Not Active

Compound: Cc1noc(C[S+]([O-])C(c2ccccc2)c2ccccc2)n1 (stereo unspecified)
- IC50 ([1]; read-out: IC50): 56.7 µM
- IC50 ([2]; hek293): Not Active
- IC50 ([3]; hek293): Not Active

Compound: [O-][S+](Cc1csc(Br)c1)C(c1ccccc1)c1ccccc1 (stereo unspecified)
- IC50 ([1]; read-out: IC50): 16.6 µM
- IC50 ([2]; read-out: IC50): 67.2 µM
- IC50 ([3]; read-out: IC50): 44.7 µM

Compound: O=c1[nH]nc(C[S+]([O-])C(c2ccccc2)c2ccccc2)s1 (stereo unspecified)
- IC50 ([1]; read-out: IC50): 38.1 µM
- IC50 ([2]; read-out: IC50): 85.7 µM
- IC50 ([3]; hek293): Not Active

Compound: [O-][S+](Cc1ccsc1)C(c1ccccc1)c1ccccc1 (stereo unspecified)
- IC50 ([1]; read-out: IC50): 3 µM
- IC50 ([2]; read-out: IC50): 57.6 µM
- IC50 ([3]; hek293): Not Active

Compound: [O-][S+](Cc1cccs1)C(c1ccccc1)c1ccc(Br)cc1 (stereo in doubt; 11h)
- IC50 ([1]; read-out: IC50): 2.4 µM

Compound: [O-][S+](Cc1cc(C2CC2)on1)C(c1ccccc1)c1ccccc1 (stereo unspecified)
- IC50 ([1]; read-out: IC50): 38.6 µM
- IC50 ([2]; hek293): Not Active
- IC50 ([3]; hek293): Not Active

Compound: [O-][S+](Cc1ccc(Cl)s1)C(c1ccccc1)c1ccccc1 (stereo unspecified)
- IC50 ([1]; read-out: IC50): 12.8 µM
- IC50 ([2]; read-out: IC50): 68.4 µM
- IC50 ([3]; read-out: IC50): 57.2 µM

Compound: Cc1ccc(C(c2ccc(C)cc2)[S+]([O-])Cc2cccs2)cc1 (stereo unspecified)
- IC50 ([1]; read-out: IC50): 5.8 µM
- IC50 ([2]; hek293): Not Active
- IC50 ([3]; hek293): Not Active

Compound: [O-][S@@+](Cc1cccs1)[C@@H](c1ccccc1)c1ccc(Br)cc1
- IC50 ([1]; read-out: IC50): 4.1 µM
- IC50 ([2]; hek293): Not Active
- IC50 ([3]; hek293): Not Active

Compound: COc1ccnc(C[S+]([O-])C(c2ccccc2)c2ccccc2)c1OC (stereo unspecified)
- IC50 ([1]; hek293): Not Active
- IC50 ([2]; hek293): Not Active
- IC50 ([3]; hek293): Not Active
